≈ marks a conversion by molar mass, not a printed value.
Columns and labels:
[1] = test system: Escherichia coli; assay: Antibacterial activity againist Escherichia coli 120 infected NMRI mice after peroral administration; format: functional; conditions: po
How it was run: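 ED50 in NMRI mice infected intraperitoneally with E. coli 120; compound given orally immediately and 5 h after infection.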

[2] = test system: Salmonella typhimurium; assay: Minimum inhibitory concentration of compound against Salmonella Typhimurium delta 119; format: functional, Salmonella enterica subsp. enterica serovar Typhimurium; conditions: Salmonella enterica
[3] = test system: Escherichia coli; assay: Minimum inhibitory concentration of compound against Escherichia coli delta 120; format: functional
[4] = test system: Klebsiella aerogenes; assay: Minimum inhibitory concentration of compound against Enterobacter aerogenes delta 220; format: functional
[5] = test system: Klebsiella pneumoniae; assay: Minimum inhibitory concentration of compound against Klebsiella pneumoniae delta 217; format: functional
[6] = test system: Proteus mirabilis; assay: Minimum inhibitory concentration against Proteus mirabilis delta 89; format: functional
[7] = test system: Neisseria gonorrhoeae; assay: Minimum inhibitory concentration of compound against Neisseria gonorrhoeae AS 7720; format: functional
How it was run: (§1)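 Agar dilution on Kellogg agar, 10⁶ colony forming units, incubated 20 h at 36 °C in 5% CO₂; MIC is the lowest concentration giving no visible growth.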

[8] = test system: Neisseria gonorrhoeae; assay: Minimum inhibitory concentration of compound against Neisseria gonorrhoeae W2; format: functional; how it was run: as §1

| SMILES | ED50 [1] | MIC [2] | MIC [3] | MIC [4] | MIC [5] | MIC [6] | MIC [7] | MIC [8] |
| --- | --- | --- | --- | --- | --- | --- | --- | --- |
| Cc1ccc(S(=O)(=O)N2N=Cc3cc(Cl)c(Cl)cc3B2O)cc1 | > 100 mg/kg | > 50 µg/mL | > 50 µg/mL |  |  |  |  |  |
| Cc1ccc(S(=O)(=O)N2N=C(c3ccccc3)c3ccccc3B2O)cc1 | > 300 mg/kg | > 50 µg/mL | > 50 µg/mL |  |  |  |  |  |
| Cc1ccc(S(=O)(=O)N2N=Cc3ccc(C(=O)O)cc3B2O)cc1 |  | > 50 µg/mL | > 50 µg/mL |  |  |  |  |  |
| Cc1ccc(S(=O)(=O)N2N=Cc3c(Cl)cc(Cl)cc3B2O)cc1 | > 100 mg/kg | > 50 µg/mL | > 50 µg/mL |  |  |  |  |  |
| Cc1ccc(S(=O)(=O)N2N=Cc3c(C)ccc(C)c3B2O)cc1 | > 600 mg/kg | > 50 µg/mL | > 50 µg/mL | > 50 µg/mL | > 50 µg/mL | > 50 µg/mL |  |  |
| CCc1cc2c(s1)B(O)N(S(=O)(=O)c1ccccc1Cl)N=C2 | 24 mg/kg | 2.5 µg/mL (≈ 7.05 µM) | 10 µg/mL (≈ 28.2 µM) | 25 µg/mL (≈ 70.5 µM) | 1.25 µg/mL (≈ 3.52 µM) | 1.56 µg/mL (≈ 4.4 µM) | 0.5 µg/mL (≈ 1.41 µM) | 1 µg/mL (≈ 2.82 µM) |
| O=S(=O)(c1cc(Cl)c(Cl)cc1Cl)N1N=Cc2c(F)cccc2B1O | > 300 mg/kg | > 50 µg/mL | > 50 µg/mL | > 50 µg/mL | > 50 µg/mL | 25 µg/mL (≈ 61.4 µM) |  |  |
| CCc1cc2c(s1)B(O)N(S(=O)(=O)c1ccc(C)cc1)N=C2 | 9 mg/kg | 1.56 µg/mL (≈ 4.67 µM) | 6.25 µg/mL (≈ 18.7 µM) | 25 µg/mL (≈ 74.8 µM) | 1.25 µg/mL (≈ 3.74 µM) | 1.25 µg/mL (≈ 3.74 µM) | 0.25 µg/mL (≈ 0.748 µM) | 0.5 µg/mL (≈ 1.5 µM) |
| Cc1ccc(S(=O)(=O)N2N=Cc3c(ccn3Cc3ccccc3)B2O)cc1 | > 600 mg/kg | > 50 µg/mL | > 50 µg/mL | > 50 µg/mL | 50 µg/mL (≈ 132 µM) | 50 µg/mL (≈ 132 µM) |  |  |
| Cc1ccc(S(=O)(=O)N2N=Cc3c(C)cccc3B2O)cc1 | > 100 mg/kg | 50 µg/mL (≈ 159 µM) | > 50 µg/mL | > 50 µg/mL | 10 µg/mL (≈ 31.8 µM) | 5 µg/mL (≈ 15.9 µM) | 2 µg/mL (≈ 6.37 µM) | 8 µg/mL (≈ 25.5 µM) |
| CC(=O)Nc1ccc(S(=O)(=O)N2N=Cc3cc(C)ccc3B2O)c(Cl)c1 | 16 mg/kg | 6.25 µg/mL (≈ 16 µM) | 25 µg/mL (≈ 63.8 µM) | 25 µg/mL (≈ 63.8 µM) | 1.25 µg/mL (≈ 3.19 µM) | 1.25 µg/mL (≈ 3.19 µM) | 0.5 µg/mL (≈ 1.28 µM) | 1 µg/mL (≈ 2.55 µM) |
| Cc1ccc(S(=O)(=O)N2N=Cc3c(F)cccc3B2O)cc1 | 5 mg/kg | 25 µg/mL (≈ 78.6 µM) | > 50 µg/mL | > 50 µg/mL | 25 µg/mL (≈ 78.6 µM) | 3.12 µg/mL (≈ 9.81 µM) | 2 µg/mL (≈ 6.29 µM) | 8 µg/mL (≈ 25.1 µM) |
| Cc1ccc(S(=O)(=O)N2N=Cc3c(Br)cccc3B2O)cc1 | > 100 mg/kg | > 50 µg/mL | > 50 µg/mL |  |  |  |  |  |
| CN(C)S(=O)(=O)N1N=Cc2ccccc2B1O | 57 mg/kg | 50 µg/mL (≈ 198 µM) | > 50 µg/mL | > 50 µg/mL | 12.5 µg/mL (≈ 49.4 µM) | 50 µg/mL (≈ 198 µM) | > 8 µg/mL | > 8 µg/mL |
| Cc1ccc(S(=O)(=O)N2N=Cc3cc(N)ccc3B2O)cc1 | > 300 mg/kg | > 50 µg/mL | > 50 µg/mL | > 50 µg/mL | 50 µg/mL (≈ 159 µM) | 50 µg/mL (≈ 159 µM) |  |  |
| Cc1ccc(S(=O)(=O)N2N=Cc3ccc(N(C)C)cc3B2O)cc1 | 100 mg/kg | > 50 µg/mL | > 50 µg/mL |  |  |  |  |  |
| Cc1ccc(S(=O)(=O)N2N=Cc3c(Cl)cccc3B2O)cc1 | ~100 mg/kg | > 50 µg/mL | > 50 µg/mL |  |  |  |  |  |
| Cc1ccc(S(=O)(=O)N2N=Cc3scc(Br)c3B2O)cc1 | > 300 mg/kg | > 50 µg/mL | > 50 µg/mL | > 50 µg/mL | > 50 µg/mL | 50 µg/mL (≈ 130 µM) |  |  |
| Cc1ccc2c(c1)C=NN(S(=O)(=O)c1ccc(N)cc1)B2O | 5 mg/kg | 3.12 µg/mL (≈ 9.9 µM) | 6.25 µg/mL (≈ 19.8 µM) | 25 µg/mL (≈ 79.3 µM) | 1.56 µg/mL (≈ 4.95 µM) | 0.39 µg/mL (≈ 1.24 µM) | 2 µg/mL (≈ 6.35 µM) | 8 µg/mL (≈ 25.4 µM) |
| CCCS(=O)(=O)N1N=Cc2cc(C)ccc2B1O | 73 mg/kg | 2.5 µg/mL (≈ 9.39 µM) | 6.25 µg/mL (≈ 23.5 µM) | 10 µg/mL (≈ 37.6 µM) | 1.25 µg/mL (≈ 4.7 µM) | 1.56 µg/mL (≈ 5.86 µM) | 2 µg/mL (≈ 7.52 µM) | 2 µg/mL (≈ 7.52 µM) |
| Cc1ccc(S(=O)(=O)N2N=Cc3cc(N(C)C)ccc3B2O)cc1 | > 300 mg/kg | > 50 µg/mL | > 50 µg/mL |  |  |  |  |  |
| CC(=O)Nc1ccc2c(c1)B(O)N(S(=O)(=O)c1ccc(C)cc1)N=C2 | > 300 mg/kg | > 50 µg/mL | > 50 µg/mL |  |  |  |  |  |
| Cc1cc2c(s1)B(O)N(S(=O)(=O)CC(C)C)N=C2 | 5 mg/kg | 1.56 µg/mL (≈ 5.45 µM) | 6.25 µg/mL (≈ 21.8 µM) | 6.25 µg/mL (≈ 21.8 µM) | 0.78 µg/mL (≈ 2.73 µM) | 1.56 µg/mL (≈ 5.45 µM) | 1 µg/mL (≈ 3.49 µM) | 1 µg/mL (≈ 3.49 µM) |
| Cc1ccc(S(=O)(=O)N2N=Cc3cc4c(cc3B2O)-c2ccccc2C4)cc1 | > 600 mg/kg | > 50 µg/mL | > 50 µg/mL | > 50 µg/mL | > 50 µg/mL | 50 µg/mL (≈ 129 µM) | 2 µg/mL (≈ 5.15 µM) | 8 µg/mL (≈ 20.6 µM) |
